pIC50: −log10 of the molar value. ≈ marks a conversion by molar mass, not a printed value. Calls of active or inactive are those of the source. The rule behind the calls is not given here.
Columns and labels:
Keap1/Nrf2 = Keap1/Nrf2 (Homo sapiens, UniProt Q14145); experiment: Inhibition of Keap1 Kelch domain-Nrf2 ETGE (unknown origin) protein-protein interaction incubated for 30 mins by fluorescence polarization competition assay
[1] = Lipophilicity, log D of the compound; assay type: physicochemical; conditions: octanol/water
In short: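 log D at pH 7.4 measured by Avdeef−Bucher potentiometric titration on a Gemini Profiler instrument.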

[2] = Solubility of the compound; assay type: physicochemical
In short: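 Intrinsic solubility determined by the pH-metric method, a potentiometric acid−base titration, using the pSOL model.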

Mus musculus [3] = experiment: Anti-inflammatory in LPS-challenged C57BL/6 mouse model of acute inflammation assessed as reduction in IFNgamma level at 10 mg/kg, ip for 3 days pre-treated for 3 days followed by LPS challenge 24 hrs after last dose and measured 5 hrs post LPS challenge by ELISA method; assay type: functional, organism-based
In short: (§1)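 Female C57BL/6 mice (12−16 weeks), randomised, n = 10 per group; single daily IP injection on days −3, −2, −1, then 300 μg LPS IP 24 h after the last dose (day 0). Controls were saline-only and saline plus LPS, with dexamethasone 10 mg/kg/day as positive control. Sera taken 5 h post-LPS; plasma frozen at −20 °C and cytokines read by double-sandwich ELISA; mean ± SEM.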

Mus musculus [4] = experiment: Anti-inflammatory in LPS-challenged C57BL/6 mouse model of acute inflammation assessed as reduction in IL6 level at 10 mg/kg, ip for 3 days pre-treated for 3 days followed by LPS challenge 24 hrs after last dose and measured 5 hrs post LPS challenge by ELISA method; assay type: functional, organism-based; in short: as §1
Mus musculus [5] = experiment: Anti-inflammatory in LPS-challenged C57BL/6 mouse model of acute inflammation assessed as reduction in IL17 level at 10 mg/kg, ip for 3 days pre-treated for 3 days followed by LPS challenge 24 hrs after last dose and measured 5 hrs post LPS challenge by ELISA method; assay type: functional, organism-based; in short: as §1
Mus musculus [6] = experiment: Anti-inflammatory in LPS-challenged C57BL/6 mouse model of acute inflammation assessed as reduction in IL12 level at 10 mg/kg, ip for 3 days pre-treated for 3 days followed by LPS challenge 24 hrs after last dose and measured 5 hrs post LPS challenge by ELISA method; assay type: functional, organism-based; in short: as §1
Mus musculus [7] = experiment: Anti-inflammatory in LPS-challenged C57BL/6 mouse model of acute inflammation assessed as reduction in TNFalpha level at 10 mg/kg, ip for 3 days pre-treated for 3 days followed by LPS challenge 24 hrs after last dose and measured 5 hrs post LPS challenge by ELISA method; assay type: functional, organism-based; in short: as §1
Mus musculus [8] = experiment: Toxicity in LPS-challenged C57BL/6 mouse model of acute inflammation at 80 mg/kg, ip for 3 days pre-treated for 3 days followed by LPS challenge 24 hrs after last dose and measured 5 hrs post LPS challenge; assay type: organism-based; conditions: in vivo
In short: (§2)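 Female C57BL/6 mice (12−16 weeks), n = 10 per group, dosed IP once daily on days −3 to −1, then challenged with 300 μg LPS IP 24 h after the last dose. Body weight and signs of acute toxicity were monitored during the pretreatment period.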

Mus musculus [9] = experiment: Toxicity in LPS-challenged C57BL/6 mouse model of acute inflammation assessed as changes in body weight at 10 mg/kg, ip for 3 days pre-treated for 3 days followed by LPS challenge 24 hrs after last dose and measured 5 hrs post LPS challenge; assay type: organism-based; conditions: in vivo; in short: as §2
Mus musculus [10] = experiment: Toxicity in LPS-challenged C57BL/6 mouse model of acute inflammation at 10 mg/kg, ip for 3 days pre-treated for 3 days followed by LPS challenge 24 hrs after last dose and measured 5 hrs post LPS challenge; assay type: organism-based; conditions: in vivo; in short: as §2
Mus musculus [11] = experiment: Toxicity in LPS-challenged C57BL/6 mouse model of acute inflammation assessed as changes in body weight at 80 mg/kg, ip for 3 days pre-treated for 3 days followed by LPS challenge 24 hrs after last dose and measured 5 hrs post LPS challenge; assay type: organism-based; conditions: in vivo; in short: as §2

Keap1/Nrf2, sequence (Q16236 whole entry, the tested form may be a part): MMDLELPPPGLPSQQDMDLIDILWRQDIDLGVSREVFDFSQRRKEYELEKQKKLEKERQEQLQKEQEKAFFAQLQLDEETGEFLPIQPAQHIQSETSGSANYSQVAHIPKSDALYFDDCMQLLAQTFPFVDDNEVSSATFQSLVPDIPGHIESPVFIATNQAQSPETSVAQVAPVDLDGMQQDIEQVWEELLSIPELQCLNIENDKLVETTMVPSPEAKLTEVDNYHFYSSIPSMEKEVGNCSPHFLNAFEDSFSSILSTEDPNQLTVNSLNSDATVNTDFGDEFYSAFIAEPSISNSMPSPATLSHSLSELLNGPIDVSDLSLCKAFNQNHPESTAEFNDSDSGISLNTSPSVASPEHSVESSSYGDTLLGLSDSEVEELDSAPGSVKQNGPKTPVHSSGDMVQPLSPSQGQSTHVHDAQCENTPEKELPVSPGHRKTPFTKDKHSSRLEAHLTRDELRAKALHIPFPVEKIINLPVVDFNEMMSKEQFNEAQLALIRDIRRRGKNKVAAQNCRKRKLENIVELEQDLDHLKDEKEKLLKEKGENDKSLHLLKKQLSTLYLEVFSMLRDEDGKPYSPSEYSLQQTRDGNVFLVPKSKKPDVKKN
Keap1/Nrf2, sequence (Q14145 whole entry, the tested form may be a part): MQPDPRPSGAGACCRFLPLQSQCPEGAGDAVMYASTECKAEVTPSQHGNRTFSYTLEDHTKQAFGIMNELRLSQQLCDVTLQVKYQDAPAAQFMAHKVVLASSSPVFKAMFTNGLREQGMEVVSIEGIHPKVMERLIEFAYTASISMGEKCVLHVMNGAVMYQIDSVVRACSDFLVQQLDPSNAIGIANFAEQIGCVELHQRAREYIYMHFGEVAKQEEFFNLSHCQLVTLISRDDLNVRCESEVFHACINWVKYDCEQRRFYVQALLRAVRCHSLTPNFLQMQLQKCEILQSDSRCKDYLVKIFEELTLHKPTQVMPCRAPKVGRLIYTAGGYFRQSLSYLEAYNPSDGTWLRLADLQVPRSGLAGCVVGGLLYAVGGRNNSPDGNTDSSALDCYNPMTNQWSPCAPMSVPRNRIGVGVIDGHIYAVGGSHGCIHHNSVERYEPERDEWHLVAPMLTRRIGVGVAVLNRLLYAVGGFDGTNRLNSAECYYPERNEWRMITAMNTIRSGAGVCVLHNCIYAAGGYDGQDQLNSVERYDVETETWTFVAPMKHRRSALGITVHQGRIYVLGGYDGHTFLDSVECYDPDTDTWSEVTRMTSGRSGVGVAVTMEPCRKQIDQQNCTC

Row | pIC50 (Keap1/Nrf2) | logD [1] | solubility ([2]; read-out: solubility) [µg/mL] | SMILES | further results
1 | 5.84 |  |  | COc1ccc(S(=O)(=O)N(CC(=O)O)c2ccc(N(CC(=O)O)S(=O)(=O)c3ccc(OC)cc3)cc2)cc1 | 
2 | 7.37 | 2.11 | 1200 (≈ 1920 µM) | O=C(O)CN(c1ccc(N(CC(=O)O)S(=O)(=O)c2ccc(Cl)cc2)c2ccccc12)S(=O)(=O)c1ccc(Cl)cc1 | 
3 |  |  |  | C[C@@H]1C[C@H]2[C@@H]3CCC4=CC(=O)C=C[C@]4(C)[C@@]3(F)[C@@H](O)C[C@]2(C)[C@@]1(O)C(=O)CO | inhibition (Mus musculus [3]): Active; inhibition (Mus musculus [4]): Active; inhibition (Mus musculus [5]): Active; inhibition (Mus musculus [6]): Active; inhibition (Mus musculus [7]): Active
4 | 5.73 |  |  | COc1ccc(S(=O)(=O)N(CC(=O)O)c2cccc3c(N(CC(=O)O)S(=O)(=O)c4ccc(OC)cc4)cccc23)cc1 | 
5 | 6.75 | 0.93 | 12.3 (≈ 17 µM) | O=C(O)CN(c1ccc(N(CC(=O)O)S(=O)(=O)c2ccc(OC(F)(F)F)cc2)c2ccccc12)S(=O)(=O)c1ccc(OC(F)(F)F)cc1 | 
6 | 7.46 | 0.45 | 183 (≈ 330 µM) | O=C(O)CN(c1ccc(N(CC(=O)O)S(=O)(=O)c2ccccc2)c2ccccc12)S(=O)(=O)c1ccccc1 | 
7 | 7.18 | 0.89 | 16 (≈ 26 µM) | COc1cccc(S(=O)(=O)N(CC(=O)O)c2ccc(N(CC(=O)O)S(=O)(=O)c3cccc(OC)c3)c3ccccc23)c1 | 
8 | 6.91 | 2.81 | 12.3 (≈ 17.8 µM) | O=C(O)CN(c1ccc(N(CC(=O)O)S(=O)(=O)c2ccc(C(F)(F)F)cc2)c2ccccc12)S(=O)(=O)c1ccc(C(F)(F)F)cc1 | 
9 | 4.99 |  |  | COc1ccc(S(=O)(=O)N(CC(=O)O)c2cc(C)c(N(CC(=O)O)S(=O)(=O)c3ccc(OC)cc3)cc2C)cc1 | 
10 |  | 1.02 | 5000 (≈ 7480 µM) | CC(=O)Nc1ccc(S(=O)(=O)N(CC(=O)O)c2ccc(N(CC(=O)O)S(=O)(=O)c3ccc(NC(C)=O)cc3)c3ccccc23)cc1 | Activity (Mus musculus [8]): Non-toxic; Activity (Mus musculus [9]): Non-toxic; Activity (Mus musculus [10]): Non-toxic; Activity (Mus musculus [11]): Non-toxic
11 | 6.02 |  |  | Cc1ccc(S(=O)(=O)N(CC(=O)O)c2ccc(N(CC(=O)O)S(=O)(=O)c3ccc(C)cc3)cc2)cc1 | 
12 | 6.22 |  |  | COc1ccc(S(=O)(=O)N(CC(=O)O)c2ccc(N(CC(=O)O)S(=O)(=O)c3ccc(OC)cc3)c(OC)c2)cc1 | 
13 | 7.30 | 5.2 | 1.6 (≈ 2.4 µM) | CC(C)(C)c1ccc(S(=O)(=O)N(CC(=O)O)c2ccc(N(CC(=O)O)S(=O)(=O)c3ccc(C(C)(C)C)cc3)c3ccccc23)cc1 | 
14 | 6.01 | 3.44 | 20 (≈ 31.3 µM) | Cc1cc(C)c(S(=O)(=O)N(CC(=O)O)c2ccc(N(CC(=O)O)S(=O)(=O)c3c(C)cc(C)cc3C)c3ccccc23)c(C)c1 | 
15 | 5.78 |  |  | COc1ccc(S(=O)(=O)N(CC(=O)O)c2ccc(N(CC(=O)O)S(=O)(=O)c3ccc(OC)cc3)c(C)c2)cc1 | 
16 | 6.93 | 0.65 | 1100 (≈ 1820 µM) | N#Cc1ccc(S(=O)(=O)N(CC(=O)O)c2ccc(N(CC(=O)O)S(=O)(=O)c3ccc(C#N)cc3)c3ccccc23)cc1 | 
17 | 7.27 | 1.16 | 3800 (≈ 6430 µM) | O=C(O)CN(c1ccc(N(CC(=O)O)S(=O)(=O)c2ccc(F)cc2)c2ccccc12)S(=O)(=O)c1ccc(F)cc1 | 
18 | 7.32 | 3.9 | 5 (≈ 7.64 µM) | O=C(O)CN(c1ccc(N(CC(=O)O)S(=O)(=O)c2cccc3ccccc23)c2ccccc12)S(=O)(=O)c1cccc2ccccc12 | 
19 |  |  | 388 (≈ 631 µM) | COc1ccc(S(=O)(=O)N(CC(=O)O)c2ccc(N(CC(=O)O)S(=O)(=O)c3ccc(OC)cc3)c3ccccc23)cc1 | 
20 | 7.44 | 4.29 | 5.7 (≈ 8 µM) | O=C(O)CN(c1ccc(N(CC(=O)O)S(=O)(=O)c2ccc(Br)cc2)c2ccccc12)S(=O)(=O)c1ccc(Br)cc1 | 
21 | 7.74 | 0.93 | 248 (≈ 426 µM) | Cc1ccc(S(=O)(=O)N(CC(=O)O)c2ccc(N(CC(=O)O)S(=O)(=O)c3ccc(C)cc3)c3ccccc23)cc1 | 
22 | 7.37 | 1.89 |  | CCCCc1ccc(S(=O)(=O)N(CC(=O)O)c2ccc(N(CC(=O)O)S(=O)(=O)c3ccc(CCCC)cc3)c3ccccc23)cc1 | solubility [2]: 0.006 µg/mL (≈ 0.009 µM)

From ChEMBL document CHEMBL3600323, “Structure-Activity and Structure-Property Relationship and Exploratory in Vivo Evaluation of the Nanomolar Keap1-Nrf2 Protein-Protein Interaction Inhibitor” (J Med Chem, 2015)
